Results gathered from unrelated publications.
Compare with care: the assays were run in different laboratories.
CDK5: Cyclin-dependent kinase 5 (CDK5, Homo sapiens, UniProt Q00535)
CDK5 with p25: Cyclin-dependent kinase 5, with p25 (CDK5, Homo sapiens, UniProt Q00535)

SMILES	target	test	setting	quantity	value
NS(=O)(=O)c1cc(NC(=O)Cc2ccccc2)ccc1Oc1cccc(Cl)c1	CDK5	cell-free assay, competition with immobilised ligand	1 µM	remaining binding	61%
CCCOc1ccc(OC)c(F)c1C(=O)c1ccc(C(=O)N[C@@H]2CNC[C@H]2NC(=O)c2ccc3[nH]ncc3c2)cc1	CDK5 with p25	enzyme activity, inhibitor	10 µM	remaining activity	1%
Cc1ccc(C(=O)NCc2ccsc2)cc1C#Cc1cn(C(C)C)c2ncnc(N)c12	CDK5 with p25	enzyme activity, inhibitor	1 µM	activity vs control	95%
CC(=O)c1c(NS(C)(=O)=O)c2cc(-c3ccc(Cl)cc3)c(-c3ccc(Cl)cc3Cl)nc2n(C)c1=O	CDK5	cell-free assay, competition with immobilised ligand	1 µM	remaining binding	100%
N#CCCc1ccc2c(c1)-c1[nH]c3ccc([N+](=O)[O-])cc3c1CC(=O)N2	CDK5 with p25	cell-free assay	0.5 µM	remaining signal	5.79%
O=C1NC(c2ccccn2)Sc2ccccc21 (stereo not shown)	CDK5	cell-free assay, competition with immobilised ligand	1 µM	remaining binding	86%
O=C1Nc2ccc(Cl)cc2C1=Cc1cc(Cl)c(O)c(Cl)c1	CDK5 with p25	cell-free assay	0.5 µM	remaining signal	82.6%
CC[C@H](C)[C@H](NC(=O)[C@H](CCC(N)=O)NC(=O)[C@H](CC(C)C)NC(=O)[C@H](CCSC)NC(=O)[C@H](CCCCN)NC(=O)[C@H](CO)NC(=O)[C@H](CO)NC(=O)[C@H](CCSC)NC(=O)[C@H](CC(C)C)NC(=O)[C@H](CC(N)=O)NC(=O)[C@@H](NC(=O)[C@@H](NC(=O)[C@H](CO)NC(=O)[C@H](CC(C)C)NC(=O)[C@H](CS)NC(=O)[C@H](CCCNC(=N)N)NC(=O)[C@H](CC(=O)O)NC(=O)[C@H](Cc1c[nH]c2ccccc12)NC(=O)[C@H](Cc1ccccc1)NC(=O)[C@H](C)NC(=O)[C@H](CCC(=O)O)NC(=O)[C@@H](N)CCCCN)C(C)C)[C@@H](C)CC)C(=O)N[C@@H](CC(N)=O)C(=O)N[C@@H](C)C(=O)O	CDK5 with p25	enzyme activity, inhibitor, radiometric	100 µM, 20 min	remaining activity	59%
CS(=O)(=O)N1CCCC(NC(=O)[C@H](CCC2CCCCC2)NC(=O)c2ccc(CNC(=O)c3cnc4ccccn34)cc2)C1 (stereo partly shown)	CDK5	cell-free assay, competition with immobilised ligand	0.1 µM	remaining binding	100%
Cc1cc(NC(=O)c2cccc3cc(-c4cccc5[nH]nc(N)c45)ccc23)ccc1F	CDK5 with p25	enzyme activity, inhibitor	0.1 µM	activity vs control	94%
Nc1nc(Nc2ccc(S(N)(=O)=O)cc2)nn1C(=O)c1c(F)cccc1F	CDK5 with p25	cell-free assay	0.5 µM	remaining signal	2.54%
CC(C)c1ccc(NC(=O)c2cccs2)c(-c2nc3ccccc3[nH]c2=O)c1	Cyclin-dependent kinase 5, with p35 (CDK5, Homo sapiens, UniProt Q00535)	enzyme activity, inhibitor	1 µM	activity vs control	103%
Oc1ccc(-c2nc(-c3ccncc3)c(-c3ccc(F)cc3)[nH]2)cc1	CDK5 with p25	cell-free assay	0.5 µM	remaining signal	96%
Cc1ccc(NC(=O)c2ccc(C)c(C(F)(F)F)c2)cc1C#Cc1nn(C2CCC(O)CC2)c2ncnc(N)c12 (stereo not shown)	CDK5 with p25	cell-free assay	10 µM	remaining signal	87%
O=C1NC(=O)c2cc(Nc3ccc(F)cc3)c(Nc3ccc(F)cc3)cc21	CDK5 with p25	cell-free assay	0.5 µM	remaining signal	85.9%
CS(=O)(=O)c1cc(C2(NC(=O)c3cncc4c3cnn4-c3ccc(F)cc3)CC2)ccn1	CDK5	cell-free assay, competition with immobilised ligand	1 µM	remaining binding	100%
